Laboratory results as given in ChEMBL document CHEMBL1154066, “Synthesis, physicochemical properties and antimicrobial activity of some new benzimidazole derivatives” (2009).
Converted amounts (≈) assume the structure as drawn.

Columns and labels:
[1] = tested on: Candida albicans; test: Antifungal activity against Candida albicans MTCC 1637 at 300 ug/disk after 7 days by disk diffusion method; assay type: functional; settings: MTCC 1637, 168 h, read-out: IZ
Outline: (§1)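 Disc diffusion on Mueller–Hinton agar seeded with a standardized suspension, following NCCLS. Sterile 6 mm paper discs held 300 µg of test compound, amphotericin B at 10 µg as reference, or DMSO alone as negative control. Plates were incubated at 28 ± 2 °C for 7 days. Inhibition zone diameters (mm) were measured in triplicate and scored as 10–15, 16–21 or 22–28 mm.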

[2] = tested on: Aspergillus flavus; test: Antifungal activity against Aspergillus flavus at 300 ug/disk after 7 days by disk diffusion method; assay type: functional; settings: 168 h, read-out: IZ; outline: as §1
[3] = tested on: Escherichia coli; test: Antibacterial activity against Escherichia coli ATCC 25922 after 20 hrs by two fold dilution method; assay type: functional; settings: ATCC 25922, 20 h
Outline: (§2)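 Twofold agar dilution in Mueller–Hinton agar. Compounds were dissolved in DMSO and diluted into the medium at final 128–1 µg/mL. The inoculum was 10^4 CFU/plate, and a medium-plus-DMSO plate served as negative control. Plates were incubated at 35 °C for 20 h. MIC was taken as the lowest concentration giving complete growth inhibition. Experiments were run three times.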

[4] = tested on: Staphylococcus aureus; test: Antibacterial activity against Staphylococcus aureus ATCC 29213 after 20 hrs by two fold dilution method; assay type: functional; settings: ATCC 29213, 20 h; outline: as §2
[5] = tested on: Streptococcus mutans; test: Antibacterial activity against Streptococcus mutans MTCC 890 after 20 hrs by two fold dilution method; assay type: functional; settings: MTCC 890, 20 h; outline: as §2
[6] = tested on: Bacillus subtilis; test: Antibacterial activity against Bacillus subtilis MTCC 121 after 20 hrs by two fold dilution method; assay type: functional; settings: MTCC 121, 20 h; outline: as §2
[7] = tested on: Salmonella typhi; test: Antibacterial activity against Salmonella typhi MTCC 733 after 20 hrs by two fold dilution method; assay type: functional, Salmonella enterica subsp. enterica serovar Typhi; settings: Salmonella enterica, MTCC 733, 20 h
Outline: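 Twofold agar dilution in Mueller–Hinton agar. Compounds dissolved in DMSO and diluted into medium to final 128–1 µg/mL; medium with DMSO at the same dilution as negative control. Inoculum 10^4 CFU/plate; incubated 35 °C for 20 h. MIC taken as lowest concentration giving complete growth inhibition, in µg/mL. Ampicillin and ciprofloxacin as references; three independent experiments.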

[8] = tested on: Aspergillus niger; test: Antifungal activity against Aspergillus niger at 300 ug/disk after 7 days by disk diffusion method; assay type: functional; settings: 168 h, read-out: IZ; outline: as §1
[9] = tested on: Pseudomonas aeruginosa; test: Antibacterial activity against Pseudomonas aeruginosa MTCC 741 after 20 hrs by two fold dilution method; assay type: functional; settings: MTCC 741, 20 h; outline: as §2

Structure (SMILES): Cc1nc2ccccc2n1Cc1nnc(CCl)o1
- zone of inhibition at 300 µg/disc [1]: 10 mm
- zone of inhibition at 300 µg/disc [2]: 10 mm
- MIC [3]: 16 µg/mL (≈ 60.9 µM)
- MIC [4]: 16 µg/mL (≈ 60.9 µM)
- MIC [5]: 32 µg/mL (≈ 122 µM)
- MIC [6]: 16 µg/mL (≈ 60.9 µM)
- MIC [7]: > 128 µg/mL
- zone of inhibition at 300 µg/disc [8]: 16 mm

Structure (SMILES): Cc1nc2ccccc2n1Cc1nnc(-c2ccccc2)o1
- MIC [3]: 32 µg/mL (≈ 110 µM)
- MIC [4]: 8 µg/mL (≈ 27.6 µM)
- MIC [5]: 8 µg/mL (≈ 27.6 µM)
- MIC [6]: 8 µg/mL (≈ 27.6 µM)
- MIC [7]: 64 µg/mL (≈ 220 µM)

Structure (SMILES): Clc1ccc(-c2nnc(Cn3cnc4ccccc43)o2)cc1
- MIC [3]: 32 µg/mL (≈ 103 µM)
- MIC [4]: 32 µg/mL (≈ 103 µM)
- MIC [5]: 16 µg/mL (≈ 51.5 µM)
- MIC [6]: 32 µg/mL (≈ 103 µM)

Structure (SMILES): Cc1nc2ccccc2n1Cc1nnc(CCCl)o1
- zone of inhibition at 300 µg/disc [1]: 16 mm
- zone of inhibition at 300 µg/disc [2]: 10 mm
- MIC [3]: 32 µg/mL (≈ 116 µM)
- MIC [4]: 4 µg/mL (≈ 14.5 µM)
- MIC [5]: 8 µg/mL (≈ 28.9 µM)
- MIC [6]: 8 µg/mL (≈ 28.9 µM)
- MIC [7]: 16 µg/mL (≈ 57.8 µM)
- zone of inhibition at 300 µg/disc [8]: 10 mm

Structure (SMILES): Oc1ccc(-c2nnc(Cn3cnc4ccccc43)o2)cc1
- MIC [3]: 32 µg/mL (≈ 109 µM)
- MIC [5]: 32 µg/mL (≈ 109 µM)
- MIC [9]: 64 µg/mL (≈ 219 µM)
- MIC [6]: 16 µg/mL (≈ 54.7 µM)

Structure (SMILES): COc1ccccc1-c1nnc(Cn2cnc3ccccc32)o1
- zone of inhibition at 300 µg/disc [1]: 16 mm
- zone of inhibition at 300 µg/disc [2]: < 10 mm
- MIC [3]: 32 µg/mL (≈ 104 µM)
- MIC [4]: 16 µg/mL (≈ 52.2 µM)
- MIC [9]: > 128 µg/mL
- MIC [6]: 16 µg/mL (≈ 52.2 µM)
- zone of inhibition at 300 µg/disc [8]: < 10 mm

Structure (SMILES): c1ccc(-c2nnc(Cn3cnc4ccccc43)o2)cc1
- MIC [3]: 64 µg/mL (≈ 232 µM)
- MIC [4]: 16 µg/mL (≈ 57.9 µM)
- MIC [5]: 32 µg/mL (≈ 116 µM)
- MIC [6]: 16 µg/mL (≈ 57.9 µM)
- MIC [7]: > 128 µg/mL

Structure (SMILES): Cc1nc2ccccc2n1Cc1nnc(-c2ccc(Cl)cc2)o1
- zone of inhibition at 300 µg/disc [1]: 22 mm
- zone of inhibition at 300 µg/disc [2]: 22 mm
- MIC [3]: > 128 µg/mL
- MIC [4]: 2 µg/mL (≈ 6.16 µM)
- MIC [5]: 4 µg/mL (≈ 12.3 µM)
- MIC [6]: 4 µg/mL (≈ 12.3 µM)
- zone of inhibition at 300 µg/disc [8]: 10 mm

Structure (SMILES): CCc1nnc(Cn2c(C)nc3ccccc32)o1
- zone of inhibition at 300 µg/disc [1]: 16 mm
- zone of inhibition at 300 µg/disc [2]: 16 mm
- MIC [3]: 32 µg/mL (≈ 132 µM)
- MIC [4]: 4 µg/mL (≈ 16.5 µM)
- MIC [5]: 4 µg/mL (≈ 16.5 µM)
- MIC [9]: > 128 µg/mL
- MIC [6]: 8 µg/mL (≈ 33 µM)
- MIC [7]: 32 µg/mL (≈ 132 µM)
- zone of inhibition at 300 µg/disc [8]: 10 mm

Structure (SMILES): Clc1ccccc1-c1nnc(Cn2cnc3ccccc32)o1
- MIC [3]: > 128 µg/mL
- MIC [4]: 32 µg/mL (≈ 103 µM)
- MIC [5]: 16 µg/mL (≈ 51.5 µM)
- MIC [6]: 16 µg/mL (≈ 51.5 µM)
- MIC [7]: 32 µg/mL (≈ 103 µM)

Structure (SMILES): Cc1nc2ccccc2n1Cc1nnc(-c2ccc(O)cc2)o1
- zone of inhibition at 300 µg/disc [1]: 22 mm
- zone of inhibition at 300 µg/disc [2]: 16 mm
- MIC [3]: > 128 µg/mL
- MIC [4]: 8 µg/mL (≈ 26.1 µM)
- MIC [5]: 4 µg/mL (≈ 13.1 µM)
- MIC [6]: 8 µg/mL (≈ 26.1 µM)
- zone of inhibition at 300 µg/disc [8]: 16 mm

Structure (SMILES): COc1ccc(-c2nnc(Cn3c(C)nc4ccccc43)o2)cc1
- zone of inhibition at 300 µg/disc [1]: 22 mm
- zone of inhibition at 300 µg/disc [2]: 16 mm
- MIC [3]: 16 µg/mL (≈ 49.9 µM)
- MIC [4]: 2 µg/mL (≈ 6.24 µM)
- MIC [5]: 4 µg/mL (≈ 12.5 µM)
- MIC [9]: 64 µg/mL (≈ 200 µM)
- MIC [6]: 8 µg/mL (≈ 25 µM)
- MIC [7]: 16 µg/mL (≈ 49.9 µM)
- zone of inhibition at 300 µg/disc [8]: 16 mm
